LEDGF integ inh – blocks HIV-1 LEDGF/p75-dependent DNA integration | inhibition, % at 3.7 µM | 370,000 tested, 0.64% active | TR-FRET IN-LEDGF/p75 DNA integration, Eu/Cy5;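 active means inhibition above the screen-wide mean plus 3 SD, cut at about 13% in these data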;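 further: signal is the Cy5 over europium emission ratio at 671 and 618 nm; 0% = plate median of compound wells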
UHRF1 MBD2 ctr – blocks human UHRF1 binding to methylated DNA; 370,000 tested, 0.75% active; inhibition, % at 4.4 µM; AID 687016; UHRF1 binding to methylated oligo, TR-FRET;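 further: UHRF1 SRA domain binding a hemimethylated CpG hairpin DNA probe; 0% = median of test compound wells and 100% = reference inhibitor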
RBBP9 inhibitor – human RBBP9 hydrolase inhibition; recombinant RBBP9, FP-Rh probe fluorescence polarization; 220,000 tested, 0.2% active; inhibition, % at 7.94 µM; O75884;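 active means inhibition above the campaign mean of all tested compounds plus 3 SD, cut at about 14% in these data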;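 further: plate controls were DMSO wells with RBBP9 for no effect and wells lacking RBBP9 protein for full effect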
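Measured by – fluorescence polarization · Test system – RBBP9 protein · Input – 2.5 µM RBBP9 dispensing solution, before mixing · Measure – percent inhibition from mP, scaled between DMSO and no-protein wells · Benchmarks – DMSO-treated enzyme wells and wells lacking RBBP9 · Times – preincubation 30 min plus labeling 45 min at 25 °C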
ABHD5-PLIN5 inh – blocks binding of human ABHD5 to perilipin-5. 360,000 tested, 0.78% active. Split G. princeps luciferase complementation, luminescence, 4 h. Q00G26+Q8WTS1. inhibition, % at 4 µM;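 active means inhibition above the mean inhibition across every tested compound plus 3 SD, cut at about 22% in these data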;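 further: 0% = DMSO only wells and the 100% control is not disclosed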
Target sequence (Q00G26 whole entry, looked up): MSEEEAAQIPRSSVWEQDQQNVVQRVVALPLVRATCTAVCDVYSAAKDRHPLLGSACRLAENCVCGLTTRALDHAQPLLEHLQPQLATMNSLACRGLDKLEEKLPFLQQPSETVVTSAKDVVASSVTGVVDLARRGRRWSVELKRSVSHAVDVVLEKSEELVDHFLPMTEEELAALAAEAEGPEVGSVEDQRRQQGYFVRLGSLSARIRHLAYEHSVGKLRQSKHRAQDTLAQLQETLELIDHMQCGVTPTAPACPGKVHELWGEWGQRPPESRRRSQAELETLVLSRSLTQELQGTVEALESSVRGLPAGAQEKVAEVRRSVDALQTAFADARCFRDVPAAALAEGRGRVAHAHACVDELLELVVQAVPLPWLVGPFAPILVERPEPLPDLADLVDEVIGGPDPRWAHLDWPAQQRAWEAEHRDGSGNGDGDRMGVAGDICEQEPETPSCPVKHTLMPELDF
Target sequence (Q8WTS1 whole entry, looked up): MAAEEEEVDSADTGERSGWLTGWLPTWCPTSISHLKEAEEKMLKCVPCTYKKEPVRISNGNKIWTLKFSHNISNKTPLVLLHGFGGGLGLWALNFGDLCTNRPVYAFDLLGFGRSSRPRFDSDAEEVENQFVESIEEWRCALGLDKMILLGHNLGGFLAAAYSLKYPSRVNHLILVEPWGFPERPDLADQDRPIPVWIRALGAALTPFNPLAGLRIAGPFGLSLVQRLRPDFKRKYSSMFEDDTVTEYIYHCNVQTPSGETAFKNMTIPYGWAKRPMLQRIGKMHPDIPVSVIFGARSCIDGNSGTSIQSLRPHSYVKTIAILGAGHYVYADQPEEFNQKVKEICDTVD
PRMT1 inh – inhibitors of human PRMT1; Q99873; recombinant PRMT1, activity-based probe fluorescence polarization; inhibition, % at 2.79 µM; 370,000 tested, 1.3% active;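 active means inhibition above about 21% made by adding two undisclosed values, limit read from the data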
MBD2 inh – inhibitors of human MBD2 binding to methylated oligonucleotide; inhibition, % at 4.4 µM; Q9UBB5; 370,000 tested, 0.31% active; TR-FRET; AID 686964; in the data active means inhibition above about 13%
UHRF1 ctr MBD2 – inhibits human UHRF1 binding to methylated oligonucleotide, MBD2 counter-screen; shares compounds with MBD2 inh; TR-FRET; inhibition, % at 4.4 µM; 1,000 tested, 25% active;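 further: UHRF1 SRA domain binding a labeled hemimethylated CpG hairpin DNA; 0% = vehicle only and 100% = reference inhibitor with vehicle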
MBD2 DBD conf – confirmation of human MBD2-DBD methylated oligonucleotide binding inhibitors; TR-FRET MBD2-DBD binding to methylated oligonucleotide; inhibition, % at 4.4 µM; shares compounds with MBD2 inh; 1,000 tested, 26% active; AID 720531; in the data active means inhibition above about 14%
IN multimer act – counter-screen for LEDGF/p75 integration inhibitors: HIV-1 integrase multimerization activators; shares compounds with LEDGF integ inh; TR-FRET HIV-1 integrase multimerization, biochemical; activation, % at 7.7 µM; 2,000 tested, 17% active; in the data active means activation above about 8.9%
TR-FRET interf – counter-screen for LEDGF/p75 integration inhibitors: TR-FRET optical interference. shares compounds with LEDGF integ inh. TR-FRET optical interference counterscreen, HIV-1 IN multimerization. inhibition, % at 7.7 µM. 2,000 tested, under 10 active;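 active means inhibition above the mean over all tested compounds plus 3 SD, which no compound reached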;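 further: 0% = integrase with antibodies and DMSO and 100% = antibodies without integrase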
LEDGF integ conf – confirmation of HIV-1 LEDGF/p75-dependent integration inhibitors. shares compounds with LEDGF integ inh. TR-FRET LEDGF/p75-dependent HIV-1 integration, biochemical. inhibition, % at 3.7 µM. 2,000 tested, 36% active. AID 1053136; in the data active means inhibition above about 14%
The depositor's hits bear a star; ! = not active in a repeat. Most compounds without a hit are left out; they make up all but 3.1% or so of the library. Unless noted, no stated cut-off is given here; in the data, active means inhibition above about 21%; inactive means the rest.

Cc1ccc(/C=C/C(=O)NCc2ccco2)o1 was read as LEDGF integ inh 37*, UHRF1 MBD2 ctr 54*, RBBP9 inhibitor -3, PRMT1 inh 13, MBD2 inh 14*, UHRF1 ctr MBD2 48*, MBD2 DBD conf 17*, IN multimer act 13*, TR-FRET interf -66 and LEDGF integ conf 60*.
For CCCCNC(=O)C[C@H]1C[C@@]2(C(=O)OC)C(=C[C@H](COCc3ccccc3)O[C@@H]2C)N(Cc2ccccc2)C1=O the results were LEDGF integ inh 0, UHRF1 MBD2 ctr 1, PRMT1 inh 5 and MBD2 inh 1.
`COc1cc(C=Nn2c(-c3ccc(F)cc3)n[nH]c2=S)ccc1OCc1ccccc1` gave LEDGF integ inh -1, UHRF1 MBD2 ctr -1, PRMT1 inh 5 and MBD2 inh -1.
For COc1ccccc1Cc1c(-c2ccc(OC)c(OC)c2)nc2cc(C)c(Br)c(C)n12 the results were LEDGF integ inh 18*, UHRF1 MBD2 ctr 26*, ABHD5-PLIN5 inh -3, PRMT1 inh 8, MBD2 inh 19*, UHRF1 ctr MBD2 -1, MBD2 DBD conf 3, IN multimer act 0, TR-FRET interf 1 and LEDGF integ conf -7.
Screening COCCNC(=O)C1(C)CCCN(C(=O)c2ccc(C(=O)OC)cc2)C1 (stereo not drawn) returned LEDGF integ inh 15*, UHRF1 MBD2 ctr 20, ABHD5-PLIN5 inh -6, PRMT1 inh -1, MBD2 inh 16*, UHRF1 ctr MBD2 -2, MBD2 DBD conf 3, IN multimer act -1, TR-FRET interf 4 and LEDGF integ conf 2.
`COc1cccc(/C=C2\CC3(OC(=O)c4ccc(F)cc4)CCCN2C3)c1` (stereo not drawn) gave LEDGF integ inh 0, UHRF1 MBD2 ctr 0, PRMT1 inh 3 and MBD2 inh 4.
For CC(C)Oc1cccc(-c2csc(N3CCC(C(N)=O)CC3)n2)c1 the results were LEDGF integ inh 1, UHRF1 MBD2 ctr 1, PRMT1 inh -3 and MBD2 inh -2.
`O=C(Nc1ccc(F)c(C(F)(F)F)c1)Nc1nnc(-c2ccncc2)s1` gave LEDGF integ inh -6, UHRF1 MBD2 ctr 6, PRMT1 inh 5, MBD2 inh 15*, UHRF1 ctr MBD2 6 and MBD2 DBD conf 10.
`COC(=O)c1ccc(-n2c(CCC(=O)O)ccc2-c2ccccc2)cc1` gave ABHD5-PLIN5 inh 12.
Screening NS(=O)(=O)c1ccc(-c2c(-c3ccccc3)sc3ccccc23)cc1 returned LEDGF integ inh 2, UHRF1 MBD2 ctr 22*, ABHD5-PLIN5 inh -1, PRMT1 inh 3, MBD2 inh 14*, UHRF1 ctr MBD2 10 and MBD2 DBD conf 4.
`O=C(NN=C/C=C/c1ccco1)c1cc(-c2ccc(Cl)cc2)n[nH]1` gave LEDGF integ inh 1, UHRF1 MBD2 ctr 0, PRMT1 inh 15 and MBD2 inh 0.
CC1CCCCN1C(=O)CNCc1ccc(F)cc1 (stereo not drawn) was read as LEDGF integ inh 0, UHRF1 MBD2 ctr 0, ABHD5-PLIN5 inh -1, PRMT1 inh -4, MBD2 inh 37*, UHRF1 ctr MBD2 6 and MBD2 DBD conf 2.
`O=C1c2c(O)ccc(O)c2C(=O)c2c(NCCNCCO)ccc(NCCNCCO)c21` gave LEDGF integ inh 49*, UHRF1 MBD2 ctr 96*, ABHD5-PLIN5 inh 3, PRMT1 inh 4, MBD2 inh 110*, UHRF1 ctr MBD2 94*, MBD2 DBD conf 106*, IN multimer act 24*, TR-FRET interf -85 and LEDGF integ conf 38*!.
COC(=O)C1=C(C)N(Cc2cccc(C(F)(F)F)c2)C(=NCc2ccc(OC)cc2)NC1c1cccc(F)c1 (stereo not drawn) was read as LEDGF integ inh 1, UHRF1 MBD2 ctr 1, PRMT1 inh 2 and MBD2 inh -1.
For O=C1C=C(O)c2c(O)cc(O)c(O)c2C1=O the results were LEDGF integ inh 60*, UHRF1 MBD2 ctr 77*, ABHD5-PLIN5 inh 6, PRMT1 inh 47*, MBD2 inh 49*, UHRF1 ctr MBD2 51*, MBD2 DBD conf 26*, IN multimer act 103*, TR-FRET interf inactive and LEDGF integ conf 84*.
`O=C1NC2=C(C(=O)CCC2)C(c2ccccc2Cl)N1` (stereo not drawn) gave LEDGF integ inh 1, UHRF1 MBD2 ctr -2, ABHD5-PLIN5 inh 1, PRMT1 inh -1 and MBD2 inh 4.
Screening CCCOc1ccc(/C=c2\sc3nc(-c4ccco4)nn3c2=O)cc1OCC returned LEDGF integ inh 13*, UHRF1 MBD2 ctr 31*, RBBP9 inhibitor -4, ABHD5-PLIN5 inh -2, PRMT1 inh 16, MBD2 inh 31*, UHRF1 ctr MBD2 10, MBD2 DBD conf 3, IN multimer act -2, TR-FRET interf 9 and LEDGF integ conf 8.
Screening O=c1c(O)cccc2cc(O)c(O)c(O)c12 returned LEDGF integ inh 88*, UHRF1 MBD2 ctr 94*, RBBP9 inhibitor 1, ABHD5-PLIN5 inh 8, PRMT1 inh 43*, MBD2 inh 87*, UHRF1 ctr MBD2 94* and MBD2 DBD conf 91*.
Screening O=S(=O)(Nc1cc2nc3ccccc3nc2n1Cc1ccccc1)c1ccc(Cl)cc1 returned LEDGF integ inh 24*, UHRF1 MBD2 ctr 16, RBBP9 inhibitor -3, ABHD5-PLIN5 inh 15, PRMT1 inh 2, MBD2 inh 16*, UHRF1 ctr MBD2 1, MBD2 DBD conf 18*, IN multimer act 1, TR-FRET interf -3 and LEDGF integ conf 73*.
For CCOC(=O)C1=CCN(S(=O)(=O)c2ccc(Br)cc2)C1c1ccc(Br)cc1 (stereo not drawn) the results were LEDGF integ inh -1, UHRF1 MBD2 ctr -1, PRMT1 inh -2 and MBD2 inh 4.
